In ChEMBL document CHEMBL2169863, “Discovery, structure-activity relationship, and biological evaluation of noninhibitory small molecule chaperones of glucocerebrosidase” (J Med Chem, 2012):
Changes are numbered by the printed parent chain. The source made the active and inactive calls. The calls are words filed in the database; no cut-off is given here.

How the values were obtained:
Plasma [1] = experiment: AUClast in C57BL/6 mouse plasma at 50 mg/kg, ip; assay type: ADME, organism-based; design: time 0 - last, dose 50 mg/kg, route intraperitoneal; settings: in vivo
In short: (§1)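 Male C57BL/6 mice, 18−26 g, given a single ip dose of 50 mpk in 20% PEG 400 + 80% (20% HP-β-CD). Plasma, brain and liver were sampled, and brain and liver were homogenized in 3 volumes of PBS pH 7.4 (dilution factor 4). Analysis was by LC−MS/MS. Mean profiles N = 3.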

Caco-2 [2] = experiment: Apparent permeability of the compound from basal to apical side of human Caco2 cells after 2 hrs; assay type: ADME, cell-based; settings: caco-2, 2 h
In short: (§2)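 Caco-2 monolayers were grown 3 weeks, with integrity checked by Lucifer yellow. Compound was added apically (pH 6.5 HBSS/HEPES/glucose buffer) or basolaterally (pH 7.4) and incubated 2 h. Transfer was quantified by LC−MS/MS and expressed as P_app. Efflux ratio is P_app B→A over A→B.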

Homo sapiens = species: Homo sapiens; experiment: Activation of Glucocerebrosidase N370S/N370S mutant translocation to lysosome in Gaucher patient dermal fibroblasts at 5 uM incubated for 6 days by LAMP2 co-localization-based laser scanning confocal microscopic analysis relative to vehicle-treated control
Caco-2 [3] = experiment: Efflux ratio of apparent permeability from basal to apical to apical to basal side of human Caco2 cells after 2 hrs; assay type: ADME, cell-based; settings: caco-2, 2 h; in short: as §2
Plasma [4] = experiment: Half life in C57BL/6 mouse plasma at 50 mg/kg, ip; assay type: ADME, organism-based; design: dose 50 mg/kg, route intraperitoneal; settings: in vivo; in short: as §1
[5] = Cytotoxicity against human dermal fibroblasts isolated from Gcase N370S carrier at 5 uM after 6 days; assay type: cell-based; settings: fibroblast, 144 h
In short: (§3)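 Fibroblasts of the stated genotype were seeded at 5000 cells/well. After 1 day they were switched to OPTI-MEM with 5% FBS and treated 6 days with compound. Viability was read by CellTiter-Glo luminescence on a parallel plate.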

[6] = molecular target: T1, Lysosomal acid glucosylceramidase (Homo sapiens) (UniProt P04062); experiment: Activation of wild type glucocerebrosidase translocation to lysosome in human dermal fibroblast incubated for 6 days by LAMP2 colocalization-based laser scanning confocal microscopic analysis relative to vehicle-treated control
T1 sequence (whole entry): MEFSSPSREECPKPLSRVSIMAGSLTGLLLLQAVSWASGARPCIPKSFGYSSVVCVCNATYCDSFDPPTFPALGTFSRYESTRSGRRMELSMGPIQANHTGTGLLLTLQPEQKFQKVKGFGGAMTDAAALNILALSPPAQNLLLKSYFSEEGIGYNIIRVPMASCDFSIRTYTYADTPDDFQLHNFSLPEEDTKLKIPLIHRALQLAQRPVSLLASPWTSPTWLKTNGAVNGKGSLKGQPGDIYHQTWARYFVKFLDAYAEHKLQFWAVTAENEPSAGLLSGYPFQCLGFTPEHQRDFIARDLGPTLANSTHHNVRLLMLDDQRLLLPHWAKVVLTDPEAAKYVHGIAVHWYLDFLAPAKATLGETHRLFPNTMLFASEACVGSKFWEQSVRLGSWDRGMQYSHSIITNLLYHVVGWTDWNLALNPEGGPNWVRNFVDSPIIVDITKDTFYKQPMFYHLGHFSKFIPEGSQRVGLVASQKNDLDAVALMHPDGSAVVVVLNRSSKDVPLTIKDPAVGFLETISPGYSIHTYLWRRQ

[7] = molecular target: T2, Lysosomal acid glucosylceramidase (Homo sapiens, UniProt P04062); experiment: (§4) Binding affinity to NT-647 labeled glucocerebrosidase by microscale thermophoretic analysis; settings: read-out: Kd(app)
T2 sequence (P04062 whole entry): T1 sequence (whole entry)
In short: (§5)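 NT-647-labeled glucocerebrosidase at ~20 nM in 50 mM phosphate pH 7.2, 0.05% Tween-20. It was mixed 1:1 with a 16-point DMSO dilution series and incubated 15 min at room temperature before capillary microscale thermophoresis. Apparent K_d was taken from the dose-dependent fluorescence change.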

[8] = molecular target: T1, Lysosomal acid glucosylceramidase (Homo sapiens); experiment: as §4; in short: as §5
[9] = Cytotoxicity against human dermal fibroblasts expressing wild type GCase at 5 uM after 6 days; assay type: cell-based; settings: fibroblast, 144 h; in short: as §3
[10] = Cytotoxicity against human dermal fibroblasts expressing GCase L444P/L444P mutant at 5 uM after 6 days; assay type: cell-based; settings: fibroblast, 144 h; in short: as §3
Plasma [11] = experiment: Cmax in C57BL/6 mouse plasma at 50 mg/kg, ip; assay type: ADME, organism-based; design: dose 50 mg/kg, route intraperitoneal; settings: in vivo; in short: as §1
Liver [12] = experiment: AUClast in C57BL/6 mouse liver at 50 mg/kg, ip; assay type: ADME, organism-based; design: time 0 - last, dose 50 mg/kg, route intraperitoneal; settings: in vivo; in short: as §1
Liver [13] = experiment: Tmax in C57BL/6 mouse liver at 50 mg/kg, ip; assay type: ADME, organism-based; design: dose 50 mg/kg, route intraperitoneal; settings: in vivo; in short: as §1
Plasma [14] = experiment: Tmax in C57BL/6 mouse plasma at 50 mg/kg, ip; assay type: ADME, organism-based; design: dose 50 mg/kg, route intraperitoneal; settings: in vivo; in short: as §1
[15] = tested on: T3, Lysosomal acid glucosylceramidase (Homo sapiens), P04062 [N409S]; experiment: Activation of glucocerebrosidase N370S mutant in Gaucher patient spleen homogenates using 4-methylumbelliferone-Glc as substrate assessed as half-maximal activation concentration incubated for 5 mins prior to substrate addition measured after 30 to 45 mins by fluorimetric analysis; assay type: tissue-based
T3 sequence (whole entry): T1 sequence (whole entry) with N409S
In short: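 Spleen homogenate (27 μg final) in pH 5 citrate/phosphate buffer with KCl, NaCl, MgCl₂ and 0.01% Tween-20. Compound was titrated 0.5 nM to 58 μM and preincubated 5 min at room temperature. Reaction used 1 mM 4MU-Glc for 30−45 min at 37 °C and was stopped with NaOH/glycine pH 10. Read-out was fluorescence at Ex 365/Em 440 nm. AC₅₀ is the average of N = 2.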

[16] = tested on: T3, Lysosomal acid glucosylceramidase (Homo sapiens), P04062 [N409S]; experiment: Activation of Glucocerebrosidase N370S/N370S mutant translocation to lysosome in Gaucher patient dermal fibroblasts at 5 uM incubated for 6 days by LAMP2 colocalization-based laser scanning confocal microscopic analysis relative to vehicle-treated control
In short: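 N370S/N370S Gaucher dermal fibroblasts were treated 6 days at 1, 5 or 25 μM, with DMSO vehicle control. Cells were fixed in 3% paraformaldehyde, permeabilized with Triton-X and stained with anti-GCase R386 (Alexa555), anti-LAMP-2 (Alexa488) and DAPI. Confocal imaging used constant laser settings, scoring GCase/LAMP-2 colocalization.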

AUClast (Plasma [1]): 434 ng·h/mL
Papp (Caco-2 [2]): 2 ×10⁻⁶ cm/s
Activity (Homo sapiens): Active
Ratio (Caco-2 [3]): 0.3
t1/2 (Plasma [4]): 1160 min
Activity [6]: Active
Kd [7]: 9 µM
Activity [8]: Dose-dependent effect
Cmax (Plasma [11]): 1030 nM
AUClast (Liver [12]): 54300 ng·h/mL
Tmax (Liver [13]): 15 min
Tmax (Plasma [14]): 15 min
Activity [15]: 0.36 µM
Activity [16]: Active
SMILES: C#Cc1ccc(NC(=O)c2cnn3c(C)cc(C)nc23)cc1
Activity [5]: Non-toxic
Activity [9]: Non-toxic
Activity [10]: Non-toxic
